In ChEMBL document CHEMBL4177542, “A New Combination of a Pleuromutilin Derivative and Doxycycline for Treatment of Multidrug-Resistant Acinetobacter baumannii” (J Med Chem, 2017):
Values after ≈ are worked out from the molar mass of the structure shown.

How the values were obtained:
[1] = test system: Acinetobacter baumannii; assay: Growth inhibition of multidrug-resistant Acinetobacter baumannii ATCC BAA 18002 after 48 hrs by resazurin dye based broth microdilution method; assay type: functional; settings: ATCC BAA 18002, 48 h
In short: (§1)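 Broth microdilution in tryptic soy broth. Mid-log cultures (OD600 0.5) treated with serial dilutions from a DMSO stock (1 mg per 100 μL) for 48 h at 37 °C. Resazurin (stock 0.02%) then added for 1 h at 37 °C. MIC is the lowest concentration staying blue; MBC is blue retained over 4 h (99.9% kill), with CFU plating when needed.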

[2] = test system: Acinetobacter baumannii; assay: Potentiation of doxycycline-induced antimicrobial activity against Acinetobacter baumannii ATCC 19606 at 0.2 ug/ml in presence of 0.025 ug/ml doxycycline by microdilution broth checkerboard method; assay type: functional, ATCC 19606 = CIP 70.34 = JCM 6841
In short: (§2)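 A. baumannii ATCC 19606 in a broth microdilution checkerboard with doxycycline, 96 concentration combinations. ΣFIC = C_A/MIC_A + C_B/MIC_B, taken for wells at the growth/no-growth interface; ΣFIC <0.5 counts as synergy.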

[3] = test system: Acinetobacter baumannii; assay: Synergistic bactericidal activity against Acinetobacter baumannii ATCC 19606 at 2:1 compound to doxycycline ratio after 48 hrs by resazurin dye based microdilution broth checkerboard method; assay type: functional; settings: ATCC 19606 = CIP 70.34 = JCM 6841, 48 h, read-out: MBC99.9
In short: (§3)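 Checkerboard broth microdilution of drug pairs in tryptic soy broth on mid-log cultures (OD 0.5), 48 h at 37 °C. Growth read by resazurin (pink growth, blue no growth). MBC is blue retained over 4 h, CFU plating where needed. ΣFIC = C_A/MIC_A + C_B/MIC_B, taken at the growth/no-growth interface wells; ΣFIC <0.5 counts as synergy.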

[4] = test system: Escherichia coli; assay: Synergistic antibacterial activity against Escherichia coli ATCC 10798 at 2:1 compound to doxycycline ratio after 48 hrs by resazurin dye based microdilution broth checkerboard method; assay type: functional; settings: ATCC 10798, 48 h; in short: as §3
[5] = test system: Acinetobacter baumannii; assay: Synergistic bactericidal activity against Acinetobacter baumannii ATCC 19606 at 35:1 compound to doxycycline ratio after 48 hrs by resazurin dye based microdilution broth checkerboard method; assay type: functional; settings: ATCC 19606 = CIP 70.34 = JCM 6841, 48 h, read-out: MBC99.9; in short: as §3
[6] = test system: Acinetobacter baumannii; assay: Synergistic antibacterial activity against multidrug-resistant Acinetobacter baumannii ATCC […] at 60:1 compound to doxycycline ratio after 48 hrs by resazurin dye based microdilution broth checkerboard method; assay type: functional; settings: ATCC BAA 18002, 48 h
In short: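 Microdilution broth checkerboard of the compound combined with doxycycline, using the resazurin broth method (48 h, 37 °C, blue = no growth). ΣFIC = C_A/MIC_A + C_B/MIC_B, taken at the growth–no growth interface wells; ΣFIC below 0.5 is scored as synergy. MBC for the fixed-ratio combinations read as the 4 h resazurin endpoint.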

[7] = test system: Acinetobacter baumannii; assay: Synergistic antibacterial activity against Acinetobacter baumannii ATCC 19606 infected in C57BL/6 mouse assessed as survival rate at compound to doxycycline ratio of 35:1 at 2 mg/kg, ip administered as single dose measured for 5 days (reference value: <20%); assay type: functional; settings: ATCC 19606 = CIP 70.34 = JCM 6841, ip, 120 h
In short: (§4)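 C57BL/6 mice (n = 5 per group; 4 untreated controls) infected intraperitoneally with A. baumannii ATCC19606 grown at 37 °C and collected by centrifugation, at a dose giving 75% death. Single intraperitoneal dose (2 to 60 mg/kg) given 1 h after infection. Mice monitored for 5 days, with death as the end point; survival rate recorded.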

[8] = test system: Klebsiella pneumoniae; assay: Synergistic bactericidal activity against Klebsiella pneumoniae ATCC 8047 at 2:1 compound to doxycycline ratio after 48 hrs by resazurin dye based microdilution broth checkerboard method; assay type: functional; settings: ATCC 8047, 48 h, read-out: MBC99.9; in short: as §3
[9] = test system: Klebsiella pneumoniae; assay: Growth inhibition of Klebsiella pneumoniae ATCC 8047 after 48 hrs by resazurin dye based microdilution method; assay type: functional; settings: ATCC 8047, 48 h; in short: as §1
[10] = test system: Acinetobacter baumannii; assay: Synergistic antibacterial activity against Acinetobacter baumannii ATCC 19606 infected in C57BL/6 mouse assessed as increase in survival rate at compound to doxycycline ratio of 35:1 administered ip as single dose measured for 5 days; assay type: functional; settings: ATCC 19606 = CIP 70.34 = JCM 6841, ip, 120 h; in short: as §4
[11] = test system: Escherichia coli; assay: Growth inhibition of Escherichia coli ATCC 10798 after 48 hrs by resazurin dye based microdilution method; assay type: functional; settings: ATCC 10798, 48 h; in short: as §1
[12] = test system: Staphylococcus aureus; assay: Synergistic bactericidal activity against Staphylococcus aureus ATCC 25923 at 2:1 compound to doxycycline ratio after 48 hrs by resazurin dye based microdilution broth checkerboard method; assay type: functional; settings: ATCC 25923, 48 h, read-out: MBC99.9; in short: as §3
[13] = test system: Escherichia coli; assay: Synergistic antibacterial activity against Escherichia coli ATCC 10798 at 35:1 compound to doxycycline ratio after 48 hrs by resazurin dye based microdilution broth checkerboard method; assay type: functional; settings: ATCC 10798, 48 h; in short: as §3
[14] = test system: Staphylococcus aureus; assay: Bactericidal activity against Staphylococcus aureus ATCC 25923 after 48 hrs by resazurin dye based microdilution method; assay type: functional; settings: ATCC 25923, 48 h, read-out: MBC99.9; in short: as §1
[15] = Efflux ratio of apparent permeability in human Caco2 cells; assay type: ADME, cell-based; settings: Caco-2
[16] = test system: Pseudomonas aeruginosa; assay: Synergistic bactericidal activity against Pseudomonas aeruginosa ATCC 27853 at 60:1 compound to doxycycline ratio after 48 hrs by resazurin dye based microdilution broth checkerboard method; assay type: functional; settings: ATCC 27853, 48 h, read-out: MBC99.9; in short: as §3
[17] = test system: Acinetobacter baumannii; assay: Growth inhibition of Acinetobacter baumannii ATCC 19606 after 48 hrs by resazurin dye based microdilution method; assay type: functional; settings: ATCC 19606 = CIP 70.34 = JCM 6841, 48 h
In short: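 A. baumannii ATCC 19606 grown in tryptic soy broth, 37 °C with shaking, to mid-log (OD 0.5). Cultures treated with serial dilutions of inhibitor (DMSO stock 1 mg/100 μL), 48 h at 37 °C. Resazurin then added, 1 h at 37 °C with shaking. MIC is the lowest concentration staying blue; MBC is blue retained over 4 h, with CFU plating if needed (99.9% kill).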

[18] = test system: Mycobacterium tuberculosis; assay: Bactericidal activity against Mycobacterium tuberculosis H37Rv after 48 hrs by resazurin dye based microdilution method; assay type: functional; settings: read-out: MBC99.9
[19] = test system: Acinetobacter baumannii; assay: Synergistic bactericidal activity against multidrug-resistant Acinetobacter baumannii ATCC […] at 60:1 compound to doxycycline ratio […] by resazurin dye based microdilution broth checkerboard method; assay type: functional; settings: read-out: MBC99.9
[20] = test system: Acinetobacter baumannii; assay: Potentiation of doxycycline-induced antimicrobial activity against Acinetobacter baumannii ATCC 19606 at 0.40 ug/ml in presence of 0.025 ug/ml doxycycline by microdilution broth checkerboard method; assay type: functional, ATCC 19606 = CIP 70.34 = JCM 6841; in short: as §2
[21] = Solubility of the compound in water at 10 mg after 24 hrs by HPLC based shake flask method; assay type: physicochemical
[22] = test system: Acinetobacter baumannii; assay: Potentiation of doxycycline-induced antimicrobial activity against Acinetobacter baumannii ATCC 19606 at 1.56 ug/ml in presence of 0.025 ug/ml doxycycline by microdilution broth checkerboard method; assay type: functional, ATCC 19606 = CIP 70.34 = JCM 6841; in short: as §2
[23] = test system: Pseudomonas aeruginosa; assay: Bactericidal activity against Pseudomonas aeruginosa ATCC 27853 after 48 hrs by resazurin dye based microdilution method; assay type: functional; settings: ATCC 27853, 48 h, read-out: MBC99.9; in short: as §1
[24] = test system: Acinetobacter baumannii; assay: Synergistic antibacterial activity against Acinetobacter baumannii ATCC 19606 infected in C57BL/6 mouse assessed as survival rate at compound to doxycycline ratio of 35:1 at 20 mg/kg, ip administered as single dose measured for 5 days (reference value: <20%); assay type: functional; settings: ATCC 19606 = CIP 70.34 = JCM 6841, ip, 120 h; in short: as §4
[25] = test system: Acinetobacter baumannii; assay: Synergistic antibacterial activity against Acinetobacter baumannii ATCC 19606 at 2:1 compound to doxycycline ratio after 48 hrs by resazurin dye based microdilution broth checkerboard method; assay type: functional; settings: ATCC 19606 = CIP 70.34 = JCM 6841, 48 h; in short: as §3

Q: With `C=C[C@]1(C)C[C@@H](OC(=O)CSC(C)(C)CNC(=O)[C@H](N)C(C)C)[C@]2(C)[C@H](C)CC[C@]3(CC[C@@H](O)[C@H]32)[C@@H](C)[C@@H]1O` as the molecule, how does the MIC [1] read?
A: 6.25 mg/L (≈ 11 µM)

Q: And the “fractional inhibitory concentration index (FICI)” value [2]?
A: 0.16

Q: What about the MBC [3] of the same molecule?
A: 2 mg/L

Q: And the MIC [4]?
A: 0.25 mg/L

Q: And the MBC [5]?
A: 2 mg/L

Q: And the MIC [6]?
A: 1.56 mg/L

Q: And the survival at 2 mg/kg [7]?
A: 60%

Q: What about the MBC [8] of the same molecule?
A: 1.56 mg/L

Q: And the MIC [9]?
A: < 6.25 mg/L

Q: What about the ED50 [10] of the same molecule?
A: < 2 mg/kg

Q: What about the MIC [11] of the same molecule?
A: 3.13 mg/L (≈ 5.52 µM)

Q: And the MBC [12]?
A: 25 mg/L

Q: And the MIC [13]?
A: 0.25 mg/L

Q: What about the MBC [14] of the same molecule?
A: 25 mg/L (≈ 44.1 µM)

Q: What about the efflux ratio [15] of the same molecule?
A: 5

Q: What about the MBC [16] of the same molecule?
A: 25 mg/L

Q: What about the MIC [17] of the same molecule?
A: 1.75 mg/L (≈ 3.09 µM)

Q: What about the MBC [18] of the same molecule?
A: 6.25 mg/L (≈ 11 µM)

Q: And the MBC [19]?
A: 6.25 mg/L

Q: What about the “fractional inhibitory concentration index (FICI)” value [20] of the same molecule?
A: 0.19

Q: And the solubility [21]?
A: Soluble

Q: What about the “fractional inhibitory concentration index (FICI)” value [22] of the same molecule?
A: 0.38

Q: What about the MBC [23] of the same molecule?
A: > 25 mg/L

Q: What about the survival at 20 mg/kg [24] of the same molecule?
A: 100%

Q: What about the MIC [25] of the same molecule?
A: 0.5 mg/L
